ChEMBL document CHEMBL3351269, “Phenylimidazoles as potent and selective inhibitors of coagulation factor XIa with in vivo antithrombotic activity” (J Med Chem, 2014)

Legend:
Coagulation factor XII = target: T1, Coagulation factor XII (Homo sapiens, UniProt P00748); assay: Inhibition of human coagulation factor 12a using H-(D)-CHT-Gly-Arg-pNA as substrate by spectrophotometric analysis
T1 sequence (P00748 whole entry): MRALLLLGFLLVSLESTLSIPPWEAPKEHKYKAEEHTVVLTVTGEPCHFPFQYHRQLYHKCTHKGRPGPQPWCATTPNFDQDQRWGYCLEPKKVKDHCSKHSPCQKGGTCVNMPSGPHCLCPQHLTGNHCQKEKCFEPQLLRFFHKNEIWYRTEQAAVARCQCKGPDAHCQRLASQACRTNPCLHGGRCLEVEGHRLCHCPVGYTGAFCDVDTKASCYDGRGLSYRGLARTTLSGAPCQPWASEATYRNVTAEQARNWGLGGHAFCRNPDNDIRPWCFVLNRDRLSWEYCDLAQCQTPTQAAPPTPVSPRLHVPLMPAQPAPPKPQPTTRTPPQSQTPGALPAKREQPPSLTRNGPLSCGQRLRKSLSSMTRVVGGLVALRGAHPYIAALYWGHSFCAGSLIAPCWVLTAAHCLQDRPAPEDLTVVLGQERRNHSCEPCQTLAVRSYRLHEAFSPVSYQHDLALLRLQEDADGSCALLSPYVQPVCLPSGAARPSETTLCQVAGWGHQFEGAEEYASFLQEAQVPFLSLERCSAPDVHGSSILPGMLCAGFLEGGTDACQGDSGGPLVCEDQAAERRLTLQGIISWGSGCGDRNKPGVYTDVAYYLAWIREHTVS
Outline: (§1)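 Purified human enzymes; reaction started by adding enzyme to substrate with or without inhibitor, excess substrate and inhibitor over enzyme, 1% DMSO, room temperature, 10–120 min. pNA read at 405 nm. FXIa, FXIIa and chymotrypsin in HEPES pH 7.4 with NaCl, KCl and PEG; FXa and kallikrein in phosphate pH 7.5; FVIIa in HEPES with CaCl2. IC50 from duplicates over 8–11 concentrations, converted to Ki assuming competitive inhibition.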

Plasma = assay: Anticoagulant activity in healthy human plasma assessed as prothrombin time by PT assay; format: functional
Outline: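 Citrated healthy-volunteer plasma spiked with inhibitor (10 mM DMSO stock diluted in plasma, up to seven concentrations). PT with Thromboplastin C-Plus: plasma warmed 3 min at 37 °C before reagent was added. Duplicates, as mean ratio to baseline control. Concentration that doubles clotting time by linear interpolation, as total plasma concentration.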

Coagulation factor VII = target: T2, Coagulation factor VII (Homo sapiens, UniProt P08709); assay: Inhibition of human coagulation factor 7a using H-(D)-Ile-Pro-Arg-pNA as substrate by spectrophotometric analysis; outline: as §1
T2 sequence (P08709 whole entry): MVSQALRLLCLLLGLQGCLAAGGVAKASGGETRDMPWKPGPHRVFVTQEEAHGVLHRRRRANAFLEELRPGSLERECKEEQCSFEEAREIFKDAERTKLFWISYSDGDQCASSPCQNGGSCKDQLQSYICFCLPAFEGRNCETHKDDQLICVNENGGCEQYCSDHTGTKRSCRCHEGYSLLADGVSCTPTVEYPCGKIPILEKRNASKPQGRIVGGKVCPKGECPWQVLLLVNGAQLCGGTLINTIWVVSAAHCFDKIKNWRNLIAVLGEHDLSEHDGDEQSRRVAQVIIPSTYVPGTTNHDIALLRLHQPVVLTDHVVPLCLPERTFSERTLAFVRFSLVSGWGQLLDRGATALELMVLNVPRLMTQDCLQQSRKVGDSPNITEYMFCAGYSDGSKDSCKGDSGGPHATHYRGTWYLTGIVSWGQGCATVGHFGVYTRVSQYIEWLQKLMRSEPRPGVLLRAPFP

[1] = Inhibition of rabbit coagulation factor 11a using p-nitroaniline as substrate assessed as substrate hydrolysis by spectrophotometrically; parameters: species or system Oryctolagus cuniculus
[2] = Volume of distribution at steady state in rabbit plasma at 0.5 mg/kg, iv; format: ADME, organism-based, Oryctolagus cuniculus; parameters: dose 0.5 mg/kg, route intravenous; settings: read-out: Vdss
Outline: (§2)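 Single iv dose of 0.5 mg/kg in rabbits; concentrations measured in rabbit plasma.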

Trypsin = Trypsin (Homo sapiens, UniProt P07477+P07478+P35030); assay: Inhibition of human coagulation trypsin using N-benzoyl-Ile-Glu-(OH, OMe)-Gly-Arg-pNA as substrate by spectrophotometric analysis; format: protein assay
Outline: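 Purified enzymes (α-thrombin; trypsin) in 100 mM sodium phosphate pH 7.5, 200 mM NaCl, 0.5% PEG 8000, 1% DMSO final, room temperature. Enzyme added last to substrate ± inhibitor, with substrate and inhibitor in excess. pNA release read at 405 nm over 10−120 min. IC50 from duplicate runs over 8−11 concentrations, then converted to Ki assuming competitive inhibition, using Km.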

Oryctolagus cuniculus = assay: Clearance in rabbit plasma at 0.5 mg/kg, iv; format: ADME, organism-based; parameters: dose 0.5 mg/kg, route intravenous; settings: in vivo; outline: as §2

Question: With `NC[C@H]1CC[C@H](C(=O)N[C@@H](Cc2ccccc2)c2nc(-c3ccc4c(N)n[nH]c4c3)c(Cl)[nH]2)CC1.O=C(O)C(F)(F)F` as the compound, how does the Ki (Coagulation factor XII) read?
Answer: 9.22 µM

Question: What about the 2PT (Plasma) of the same compound?
Answer: >40 µM

Question: What about the Ki (Coagulation factor VII) of the same compound?
Answer: 4.22 µM

Question: And the Ki [1]?
Answer: 0.0006 µM

Question: What about the Vd [2] of the same compound?
Answer: 0.7 L/kg

Question: What about the Ki (Trypsin) of the same compound?
Answer: 0.023 µM

Question: And the clearance (Oryctolagus cuniculus)?
Answer: 1.2 L/h/kg
